# How the values were obtained:
# [1] = Permeability across apical to basolateral side in human Caco2 cells incubated for 1 hr at 37 degC by HPLC-MS/MS method; assay type: ADME, cell-based; details: Caco-2
# Summary of the method: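 TC7 (Caco-2 subclone) monolayer; 10 μM compound in 1% DMSO in HBSS-MES pH 6.5 on apical donor side, basolateral receiver pH 7.4; shaken 1 h at 37 °C; receiver sampled, HPLC-MS/MS; duplicate means.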
# [2] = Solubility in simulated gastric fluid at pH 1.5 by HPLC method; assay type: physicochemical
# Summary of the method: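 Compound at 200 μM final in 2% DMSO in simulated gastric fluid, shaken 24 h at room temperature; HPLC-photodiode array detection at 230 nm; duplicate means.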
# [3] = AUC (0 to infinity) in C57BL/6 mouse at 40 mg/kg, po formulated in 20% DMSODMSO, 20% PEG400, 60% (30% HP-beta-CD in water); assay type: ADME, organism-based; parameters: dose 40 mg/kg, route oral, time infinity; details: plasma
# [4] = system: Mycobacterium tuberculosis; test: Antitubercular activity against Mycobacterium tuberculosis H37Rv incubated at 37 degC for 7 days by microplate alamar blue assay; assay type: functional; details: Mycobacterium tuberculosis, H37Rv, 168 h
# Summary of the method: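 Mtb H37Rv was grown in 7H9 broth with glycerol, Casitone, 10% OADC and 0.05% Tween 80 to OD600 0.4. Compounds were 2-fold serially diluted from DMSO stocks in 7H9, and wells were inoculated at 2 × 10⁵ CFU/mL. After 7 days at 37 °C, Alamar Blue was added and read after a further 24 h. MIC was the lowest concentration preventing the blue-to-pink change.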
# [5] = Volume of distribution in Sprague-Dawley rat at 5 mg/kg, iv; assay type: ADME, organism-based; parameters: dose 5 mg/kg, route intravenous; details: in vivo
# Summary of the method: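 Male Sprague-Dawley rats (n = 3), single 5 mg/kg iv dose as solution in PEG300/DMSO 50:50; plasma sampled 0.083–24 h, LC-MS bioanalysis; noncompartmental analysis, means.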
# CYP2C9 = CYP2C9 (Homo sapiens, UniProt P11712); test: Inhibition of human recombinant CYP2C9 at 10 uM incubated for 80 mins at 37 degC using 7-methoxy-4-trifluoromethylcoumarin substrate; assay type: ADME; details: recombinant CYP2C9, probe 7-methoxy-4-trifluoromethylcoumarin
# [6] = Cmax in Sprague-Dawley rat at 20 mg/kg, po; assay type: ADME, organism-based; parameters: dose 20 mg/kg, route oral; details: in vivo
# [7] = Distribution coefficient, log D of the compound between n-octanol and PBS buffer at pH 7.4 incubated for 1 hr by shake flask method; assay type: physicochemical
# Summary of the method: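 Partition between n-octanol and PBS pH 7.4 after 1 h shaking at room temperature; phases analysed by HPLC with photodiode detection; logD = log10 of organic/aqueous amount.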
# [8] = Cmax in C57BL/6 mouse at 40 mg/kg, po formulated in 20% DMSODMSO, 20% PEG400, 60% (30% HP-beta-CD in water); assay type: ADME, organism-based; parameters: dose 40 mg/kg, route oral; details: in vivo
# Summary of the method: (§1)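 Female C57BL/6 mice, single 40 mg/kg oral gavage; three mice per time point; plasma at 30 min to 24 h, LC-MS; noncompartmental parameters reported as means.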
# [9] = Half life in C57BL/6 mouse at 40 mg/kg, po formulated in 0.1% SLS; assay type: ADME, organism-based; parameters: dose 40 mg/kg, route oral; details: in vivo; summary of the method: as §1
# Salmonella typhimurium [10] = test: Mutagenicity in Salmonella typhimurium TA98 assessed as mean revertant colonies at 0.25 to 240 ug/well in presence of rat liver S9 fraction; assay type: toxicity, organism-based; details: salmonella enterica subsp. enterica serovar typhimurium
# Summary of the method: (§2)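 MicroAmes: strains preincubated with or without Aroclor-induced rat liver S9, duplicate wells, six concentrations 0.25–250 μg equivalents/well; DMSO vehicle, 4-nitroquinoline-N-oxide (−S9) and 2-aminoanthracene (+S9) positive controls; revertant colonies counted; cytotoxicity noted as reduced revertants or background lawn; precipitation recorded.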
# [11] = Tmax in C57BL/6 mouse at 40 mg/kg, po formulated in 0.1% SLS; assay type: ADME, organism-based; parameters: dose 40 mg/kg, route oral; details: in vivo; summary of the method: as §1
# CYP3A4 = CYP3A4 (Homo sapiens, UniProt P08684); test: Inhibition of human recombinant CYP3A4 at 10 uM incubated for 30 mins at 37 degC using 7-benzyloxy-4-(trifluoromethyl)coumarin substrate; assay type: ADME; details: recombinant CYP3A4, probe 7-benzyloxy-4-(trifluoromethyl)coumarin
# [12] = system: Mycobacterium tuberculosis; test: Antitubercular activity against Mycobacterium tuberculosis Erdman ATCC 35801 infected in C57BL/6 mouse assessed as viable bacterial load in spleen at 200 mg/kg twice daily through gavage 5 days per week for 4 weeks starting on 10th day post-infection (reference value: 4.79 +/- 0.21 log10CFU/spleen); assay type: functional
# [13] = Half life in Sprague-Dawley rat at 20 mg/kg, po; assay type: ADME, organism-based; parameters: dose 20 mg/kg, route oral; details: in vivo
# [14] = Permeability across basolateral to apical side in human Caco2 cells incubated for 1 hr at 37 degC by HPLC-MS/MS method; assay type: ADME, cell-based; details: Caco-2
# [15] = system: Mycobacterium tuberculosis; test: Antitubercular activity against Mycobacterium tuberculosis Erdman ATCC 35801 infected in C57BL/6 mouse assessed as viable bacterial load in spleen at 200 mg/kg/day through gavage 5 days per week for 4 weeks starting on 10th day post-infection (reference value: 4.79 +/- 0.21 log10CFU/spleen); assay type: functional
# Salmonella typhimurium [16] = test: Toxicity in Salmonella typhimurium TA100 assessed as compound level per well causing cytotoxicity at 0.25 to 240 ug/well in presence of rat liver S9 fraction; assay type: organism-based; details: salmonella enterica subsp. enterica serovar typhimurium; summary of the method: as §2
# [17] = AUC (0 to infinity) in C57BL/6 mouse at 40 mg/kg, po formulated in 0.1% SLS; assay type: ADME, organism-based; parameters: time infinity, dose 40 mg/kg, route oral; details: plasma
# [18] = system: Mycobacterium tuberculosis; test: Antitubercular activity against Mycobacterium tuberculosis Erdman ATCC 35801 infected in C57BL/6 mouse assessed as viable bacterial load in lung at 200 mg/kg/day through gavage 5 days per week for 4 weeks starting on 10th day post-infection (reference value: 6.49 +/- 0.10 log10CFU/lung); assay type: functional
# Salmonella typhimurium [19] = test: Mutagenicity in Salmonella typhimurium TA100 assessed as mean revertant colonies at 0.25 to 240 ug/well in presence of rat liver S9 fraction; assay type: toxicity, organism-based; details: salmonella enterica subsp. enterica serovar typhimurium; summary of the method: as §2
# [20] = Cmax in C57BL/6 mouse at 40 mg/kg, po formulated in 0.1% SLS; assay type: ADME, organism-based; parameters: dose 40 mg/kg, route oral; details: in vivo; summary of the method: as §1
# [21] = system: Mycobacterium tuberculosis; test: Antitubercular activity against Mycobacterium tuberculosis Erdman ATCC 35801 infected in C57BL/6 mouse assessed as viable bacterial load in lung at 200 mg/kg twice daily through gavage 5 days per week for 4 weeks starting on 10th day post-infection (reference value: 6.49 +/- 0.10 log10CFU/lung); assay type: functional
# [22] = Tmax in C57BL/6 mouse at 40 mg/kg, po formulated in 20% DMSODMSO, 20% PEG400, 60% (30% HP-beta-CD in water); assay type: ADME, organism-based; parameters: dose 40 mg/kg, route oral; details: in vivo; summary of the method: as §1
# [23] = Metabolic stability in human liver microsomes assessed as parent compound remaining at 1 uM incubated for 1 hr by HPLC-MS/MS method; assay type: ADME, Microsome; details: read-out: Stability
# Summary of the method: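 Pooled mixed-gender human liver microsomes (0.3 mg/mL protein), 1 μM compound with NADP-regenerating system in phosphate buffer pH 7.4, 1 h at 37 °C; parent measured at start and end by HPLC-MS/MS; duplicate means.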
# [24] = system: Mycobacterium tuberculosis; test: Antitubercular activity against Mycobacterium tuberculosis H37Rv incubated at 37 degC for 14 days in presence of 40% human serum by microplate alamar blue assay; assay type: functional; details: 336 h
# Summary of the method: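 This is the MABA run in 7H9 broth containing 40% human serum. Compounds were 2-fold serially diluted, and wells were inoculated with H37Rv at 2 × 10⁵ CFU/mL. Incubation was at 37 °C for 14 days, then Alamar Blue was added. MIC was the lowest concentration preventing the blue-to-pink colour change.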
# Sequence of CYP2C9 (P11712 whole entry): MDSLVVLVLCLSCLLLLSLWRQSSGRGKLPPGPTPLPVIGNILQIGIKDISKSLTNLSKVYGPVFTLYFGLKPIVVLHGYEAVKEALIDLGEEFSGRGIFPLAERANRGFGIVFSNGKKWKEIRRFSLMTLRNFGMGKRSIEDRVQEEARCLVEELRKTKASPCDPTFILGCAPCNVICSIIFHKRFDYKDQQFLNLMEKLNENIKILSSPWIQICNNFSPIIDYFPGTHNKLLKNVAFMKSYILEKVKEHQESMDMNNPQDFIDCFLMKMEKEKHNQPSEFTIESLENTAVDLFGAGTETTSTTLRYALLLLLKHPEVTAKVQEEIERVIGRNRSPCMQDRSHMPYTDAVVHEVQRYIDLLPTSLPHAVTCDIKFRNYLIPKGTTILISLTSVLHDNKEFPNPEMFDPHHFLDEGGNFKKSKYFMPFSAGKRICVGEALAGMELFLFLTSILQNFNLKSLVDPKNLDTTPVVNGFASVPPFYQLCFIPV
# Sequence of CYP3A4 (P08684 whole entry): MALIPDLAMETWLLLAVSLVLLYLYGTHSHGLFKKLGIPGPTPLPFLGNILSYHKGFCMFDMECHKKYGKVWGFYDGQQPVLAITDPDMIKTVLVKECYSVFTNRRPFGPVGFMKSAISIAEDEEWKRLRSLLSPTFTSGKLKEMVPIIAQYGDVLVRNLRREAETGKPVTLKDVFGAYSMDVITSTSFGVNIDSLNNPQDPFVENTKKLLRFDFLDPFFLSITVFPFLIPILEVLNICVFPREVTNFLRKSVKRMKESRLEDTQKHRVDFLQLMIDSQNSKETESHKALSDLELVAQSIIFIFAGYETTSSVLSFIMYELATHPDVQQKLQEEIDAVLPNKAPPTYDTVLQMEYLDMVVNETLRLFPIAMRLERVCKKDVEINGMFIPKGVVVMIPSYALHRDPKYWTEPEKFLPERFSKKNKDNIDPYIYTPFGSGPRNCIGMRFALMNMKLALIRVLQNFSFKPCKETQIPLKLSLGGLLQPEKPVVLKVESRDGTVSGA
compound,measurement,setting,value
O=C1C2=Nc3ccccc3CN2c2ccc(Cl)cc21,Papp A→B at 1 h,[1],60.8 ×10⁻⁶ cm/s
same,solubility,[2],79.2 µM
same,AUC(0-inf),[3],968 ng·h/mL
same,MIC,[4],0.125 µg/mL
same,Vd,[5],11.7 L/kg
same,"inhibition at 80 min, 10 µM",CYP2C9,27%
same,Cmax,[6],50 ng/mL
same,logD at 1 h,[7],3.37
same,Cmax,[8],371 ng/mL
same,half-life,[9],3.08 h
same,Activity,Salmonella typhimurium [10],Non-toxic
same,Tmax,[11],1 h
same,"inhibition at 0.5 h, 10 µM",CYP3A4,1%
same,log10cfu,[12],4.89
same,half-life,[13],3.33 h
same,Papp B→A at 1 h,[14],20.8 ×10⁻⁶ cm/s
same,log10cfu,[15],4.85
same,Activity,Salmonella typhimurium [16],>= 2.5 ug
same,AUC(0-inf),[17],1400 ng·h/mL
same,log10cfu,[18],6.58
same,Activity,Salmonella typhimurium [19],Non-toxic
same,Cmax,[20],197 ng/mL
same,log10cfu,[21],6.64
same,Tmax,[22],1.5 h
same,"remaining at 1 h, 1 µM",[23],53%
same,MIC,[24],0.125 µg/mL
